In ChEMBL document CHEMBL1144265, “Syntheses of 2,4,6-trisubstituted triazines as antimalarial agents” (Bioorg Med Chem Lett, 2005):
Values after ≈ are worked out from the molar mass of the structure shown.

How the values were obtained:
[1] = Partition coefficient (logP); assay type: physicochemical; conditions: octanol/water
[2] = test system: Plasmodium falciparum; assay: In vitro minimum inhibiting concentration for schizont maturation from ring stage parasite over 40 hrs; assay type: functional
How it was run: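 P. falciparum NF-54 kept in RPMI-1640 with 25 mM HEPES and 1% D-glucose. Rieckmann microassay: compound at […] in duplicate wells with parasitized cells, 37 °C in a candle jar for 36–40 h. Giemsa-stained smears were read by microscopy for ring-to-trophozoite/schizont maturation. MIC taken as the concentration that blocks complete maturation to schizonts.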

[3] = In vitro PKa value was determined; assay type: physicochemical

logP [1]	MIC [2] [µg/mL]	pKa [3]	SMILES
-0.06	10 (≈ 25.8 µM)	2.98	O=[N+]([O-])c1ccc(Nc2nc(N3CCOCC3)nc(N3CCOCC3)n2)cc1
1.94	10 (≈ 23 µM)	3.13	O=[N+]([O-])c1ccc(Nc2nc(Nc3cccc(F)c3)nc(Nc3cccc(F)c3)n2)cc1
0.345	1 (≈ 2.16 µM)	1.96	O=[N+]([O-])c1ccc(Nc2nc(NCCCn3ccnc3)nc(NCCCn3ccnc3)n2)cc1
0.356	1 (≈ 2.43 µM)	2.58	O=[N+]([O-])c1ccc(Nc2nc(NC3CCCCC3)nc(NC3CCCCC3)n2)cc1
1.64	10 (≈ 20.8 µM)	2.94	O=[N+]([O-])c1ccc(Nc2nc(N3CCc4cccnc4C3)nc(N3CCc4cccnc4C3)n2)cc1
0.228	1 (≈ 2.42 µM)	1.88	CN1CCN(c2nc(Nc3ccc([N+](=O)[O-])cc3)nc(N3CCN(C)CC3)n2)CC1
-0.56	50 (≈ 149 µM)	2.86	O=[N+]([O-])c1ccc(Nc2nc(NCCO)nc(NCCO)n2)cc1
0.372	2 (≈ 4.55 µM)	2.64	O=[N+]([O-])c1ccc(Nc2nc(NC3CCCCCC3)nc(NC3CCCCCC3)n2)cc1
2.06	10 (≈ 27.8 µM)	3.05	CCN(CC)c1nc(Nc2ccc([N+](=O)[O-])cc2)nc(N(CC)CC)n1
2.54	50 (≈ 130 µM)	3.95	O=[N+]([O-])c1ccc(Nc2nc(N3CCCCC3)nc(N3CCCCC3)n2)cc1
2.46	50 (≈ 141 µM)	3.62	O=[N+]([O-])c1ccc(Nc2nc(N3CCCC3)nc(N3CCCC3)n2)cc1
0.396	2 (≈ 5.56 µM)	2.32	CCCCNc1nc(NCCCC)nc(Nc2ccc([N+](=O)[O-])cc2)n1
2.84	50 (≈ 139 µM)	3.68	CC(C)(C)Nc1nc(Nc2ccc([N+](=O)[O-])cc2)nc(NC(C)(C)C)n1
1.64	10 (≈ 18.6 µM)	2.86	O=[N+]([O-])c1ccc(Nc2nc(N3CCN(c4ccccc4)CC3)nc(N3CCN(c4ccccc4)CC3)n2)cc1
0.92	2 (≈ 3.54 µM)	2.12	O=[N+]([O-])c1ccc(Nc2nc(N3CCN(Cc4ccccc4)CC3)nc(N3CCN(Cc4ccccc4)CC3)n2)cc1
1.68	10 (≈ 23.4 µM)	2.88	O=[N+]([O-])c1ccc(Nc2nc(NCc3ccccc3)nc(NCc3ccccc3)n2)cc1
2.94	64 (≈ 254 µM)	3.82	CC1(C)N=C(N)N=C(N)N1c1ccc(Cl)cc1 [CYCLOGUANIL]
